The target in data set [1] is T1, EGF receptor on MDCK cells (Canis lupus familiaris, UniProt A0A8I3RYJ5). In kind it is binding, canine. The settings on record: for EGF bound, % of the total tracer added: 4 C, 50,000 cpm [125I]EGF. The procedure, abridged: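 Confluent MDCK filter monolayers (1.8–2.0×10^6 cells/well) washed three times with cold PBS. Hepes buffer (50 mM Hepes, 1% BSA, pH 7.4) added both sides. 50,000 cpm [125I]EGF (194 µCi/µg) plus unlabeled EGF 1–200 ng/ml applied to apical or basal side. Incubated 6 h at 4°C, then washed. Filters excised and gamma-counted. Scatchard analysis.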

Another data set has as its system MDCK cells. It is filed as in vitro ADME, canine. In short, it runs like this:
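MDCK monolayers on nitrocellulose Millicell filters, 5–7 d after plating (1.8–2.0×10^6 cells/well at confluence). Both sides washed with PBS pH 7.4. Chloramine-T-iodinated EGF tracer added to one side at 4°C, then held at 4, 15 or 37°C, with [14C]inulin (50,000 cpm) as leak marker. In a second format, tracer was bound basally 2.5 h at 4°C, washed, and moved to 37°C. Triplicate wells, mean ± SD.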

Data set [2] is described as follows: Diffusion across nitrocellulose filter of empty chambers. It is filed as in vitro ADME. As to conditions: empty chamber, nitrocellulose filter without cells; 2 h; ~50,000 cpm tracer.
Data set [3] concerns the target T1, EGF receptor on MDCK cells. It is filed as cell-based, canine. In short, it runs like this:
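MDCK monolayers on 0.45-µm nitrocellulose filter chambers, used 5–7 d after plating. Hepes buffer pH 7.4. 50,000 cpm (0.137 ng) chloramine-T-iodinated EGF plus 50,000 cpm [14C]inulin leakage marker added apically or basally. Opposite side sampled every 30 min with buffer replacement. Cumulative counts expressed as % of tracer added. Antibody 1:100 preincubated basally 60 min at 37°C, sampled over 4.5 h. Triplicate wells.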

Data set [4] relates to insulin receptors on MDCK cells. Briefly: [125I]insulin binding to basal or apical surface of MDCK cells. On the set-up: species or system canine. The settings on record: Hepes buffer, 15 C.

Values joined by “and” are separate entries in the source; they are usually repeats but may differ in a detail not shown here. Identical values can stand only once. Like-named read-outs stand apart in the source and are kept apart here.

As to epidermal growth factor [EGF], the “EGF bound, % of the total tracer added” value in data set [1] (apical surface of MDCK cells) is < 1% and 0.8%; in data set [1] (basal surface of MDCK cells, binding maximal within 4 h) it was 6.5% and ~ 6%. The “Concentration of cold EGF that inhibited binding by 50%” value in data set [1] (basal surface of MDCK cells, 6 h at 4 C, competition with [125I]EGF) came to 5 ng/mL. For the same substance, in the data set on MDCK cells (4 C versus 37 C, mean of triplicate wells), the “Transport of EGF basal-to-apical at 4 C (in words)” value is “even further decreased”. The “Transport of EGF basal-to-apical at 15 C (in words)” value in the data set with MDCK cells (15 C versus 37 C, mean of triplicate wells) is “markedly decreased”. Also, the “Transport in the apical-to-basal direction (in words)” value with MDCK cells (MDCK monolayer) is “No transport”. Further, in the data set with MDCK cells (pre-bound tracer on basal surface, warmed from 4 C to 37 C), the “Time to appearance of EGF at the apical surface after warming” value is reported as at most 15 min. Moreover, the “Diffusion across the membrane, % of the total added” value in data set [2] is listed as 22%. In data set [3] (0.85 nM (5 ng/ml) unlabeled EGF), the “Effect of unlabeled EGF on transport of tracer EGF, basal-to-apical” value is given as “substantial de- crease”. In data set [3] (110 nM cold EGF), the “Effect of unlabeled EGF on transcytosis of labeled EGF, apical-to-basal” value was “no effect”. The “Effect of unlabeled EGF on transcytosis of labeled EGF, basal-to-apical” value in data set [3] (110 nM unlabeled EGF) is given as “completely inhibited”.
For insulin, in data set [4], the Binding of insulin result is listed as “failed to detect binding”. In the data set on MDCK cells (MDCK monolayer, basal-to-apical and apical-to-basal), the “Transport in either direction (in words)” value was “not observed”.

For the origin of these results see publication PMC2114648 (The Journal of Cell Biology, 1987).
